ChEMBL document CHEMBL4513216, “Probing the Open Global Health Chemical Diversity Library for Multistage-Active Starting Points for Next-Generation Antimalarials” (ACS Infect Dis, 2020)

Test: Toxicity liver stage against HepG2, at 10uM
Format: cell-based
Parameters: test concentration 10 uM, cell line HepG2-A16-CD81EGFP
Conditions: human, HepG2-A16-CD81EGFP cells; read-out: INHIBITION
Method in brief: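 Uninfected HepG2-A16-CD81EGFP cells, 3 × 10^3 per well, 1536-well, plated on prespotted compound at 10 μM final, parasite-free screening media added to match infected plates; puromycin 10 μM positive, DMSO 0.5% negative; run in parallel with 48 h PbLuc assay at 37 °C, 5% CO2; viability by CellTiter-Glo luminescence, normalized to controls.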

Row | SMILES | cytotoxicity at 10 µM
1 | Cc1cc2[nH]c(=O)c(=O)[nH]c2cc1S(=O)(=O)NC1CCC(C)CC1 (centres undefined) | -10.5%
2 | Oc1ccc(N2CCN(Cc3cc4c(cc3Br)OCCO4)CC2)cc1 | 6.87%
3 | CC(C)(C)c1c[nH]c([C@@H]2COCCN2C2CCC2)n1 | 5.99%
4 | CCN1Cc2cc(F)ccc2N(C(C)=O)CCC1=O | -4.78%
5 | C=Cc1ccc(CSc2nc3c(c(=O)[nH]2)CN(CCC)CC3)cc1 | -4.68%
6 | CN1CCCN(C(=O)c2nnn(-c3ccc(C(F)(F)F)cc3)n2)CC1 | -7.37%
7 | CCS(=O)(=O)N1CCc2nc(N3CCCC3)nc(N(C)C)c2CC1 | 14.3%
8 | O=C(CC1CC1)N1CCCn2c(nnc2Cn2cccc2)C1 | 10.7%
9 | CC(C)CN1C[C@H]2CCN(C(=O)C3CCCO3)CC[C@H]2S1(=O)=O (some centres undefined) | 19.3%
10 | CC1CCN(c2ccc3c(-c4ncc(C(=O)O)s4)noc3c2)CC1 | 2.13%
11 | Cc1cc(C(=O)N2CC[C@@H]3CO[C@@H](CN4CCCC4)[C@@H]3C2)no1 | 7.61%
12 | CC(C)NC(=O)C1Cc2nc(-c3ccsc3)sc2N1CC1CC1 (centres undefined) | 6.61%
13 | O=C(c1ccc[nH]1)N1CCN(Cc2ccncc2)c2ncccc2C1 | 10.1%
14 | O=C(c1cnccn1)N1CCC2(CCN(Cc3ccsc3)C2)CC1 | -3.33%
15 | CN1CCN(C(=O)[C@@H]2C[C@@H]3CCN(c4cccc(F)c4)C[C@H]3O2)CC1 | -6.22%
16 | O=C(c1ccncc1)N1CCN2C[C@H](Oc3cncnc3)C[C@H]2C1 | 8.7%
17 | CN(Cc1ccco1)C[C@H]1OC[C@@H]2CCN(Cc3nccs3)C[C@@H]21 | -5.9%
18 | Cc1oncc1C(=O)N1CCC2(CC1)CC(c1ccccc1)C(=O)N2C (centres undefined) | -14.5%
19 | CCN1CCN(C(=O)C2CC(=O)N(c3cnn(C(C)C)c3)C2)CC1 (centres undefined) | 5.61%
20 | CC1(c2nccs2)CCN(C(=O)CCN2CCOCC2)CC1 | 2.97%
21 | CCCC(=O)N1CCCCC1c1nc(N(C)C)ncc1-c1cc(C)no1 (centres undefined) | 4.94%
22 | CNC(=O)CCc1cc(C)nc(C2CCN(CC(=O)N(C)C)CC2)c1 | 2.9%
23 | O=C(c1ccc(-n2cccn2)nc1)N1CCC(c2ccn[nH]2)C1 (centres undefined) | -0.399%
24 | CC(=O)N1CCN([C@@H]2CN(C(=O)c3ccccc3C)C[C@H]2O)CC1 | -3.79%
25 | Cc1ccsc1CN(CCCO)Cc1nc2ccccc2[nH]1 | -21.3%
26 | CN1CCNC(Cc2ccc(-c3ccccc3)cc2)C1=O (centres undefined) | -41.9%
27 | Cc1n[nH]c(C)c1-c1cnc(CC2CCN(C(C)C)CC2)cn1 | 22.3%

Row | SMILES | cytotoxicity at 10 µM
28 | CCN(Cc1ccncc1)CC1(O)CCN(C(=O)c2ccccc2C)C1 (centres undefined) | -22%
29 | CC1CCN(CCNCc2cc(-c3ccccc3)cn3nnnc23)CC1 | -20.4%
30 | CCN(CC(=O)NC(C)(C)C)Cc1cccc2c1OCCO2 | -18.7%
31 | CC(C)N1C(=O)CN(CCOCCO)CC1(C)C | 1.94%
32 | CCC(C)CS(=O)(=O)NCCc1csc(N2CCCC2)n1 (centres undefined) | 1.28%
33 | CC(C)NC(=O)CN(C)C(=O)c1csc(Cc2ccccc2F)n1 | 3.24%
34 | Cc1cc(C)n(C2CCCN(C(=O)c3ccnc(N(C)C)c3)C2)n1 (centres undefined) | 1.9%
35 | CCOc1ccc(Cl)c(C(=O)N2CCCC(N3CCCC3)C2)n1 (centres undefined) | 8.29%
36 | CN(C)c1ccc(C(=O)N2CCCC2c2cnn(C)c2)nn1 (centres undefined) | -10.3%
37 | CC(C)N1CCC(Nc2ccn(C)n2)C1=O (centres undefined) | -0.794%
38 | CC(C)c1nc(S(=O)(=O)N(C)c2cc(F)ccc2F)c[nH]1 | 13.9%
39 | CC(C)(C)CC(=O)NCC(=O)Nc1ccn(CCCn2ccnc2)n1 | 10.6%
40 | CCCN(CCC)C(=O)CN(C)Cc1cnc(C)s1 | 20.9%
41 | CN(C(=O)CCc1nc(C2CC2)no1)c1cc(C#N)c2ccccc2n1 | 0.55%
42 | COCCCn1ccc(NS(=O)(=O)c2cc(F)c(C)cc2F)n1 | 19.1%
43 | Cc1ccc(NC(=O)Cn2cc(I)cn2)cc1 | 9.06%
44 | CN(C)C(=O)CNC(=O)Nc1cccc(Cl)c1SC(F)F | 1.31%
45 | O=C([C@@H]1CCS(=O)(=O)[C@@H]2CN(c3ncccn3)C[C@@H]21)N1CCOCC1 | -100%
46 | Cc1nc(C)c2c(n1)CCN(C(=O)C1(C#N)CC1)CC2 | -102%
47 | CS(=O)(=O)NC[C@]12COC[C@H]1CN(C(=O)C1CC=CC1)C2 | -105%
48 | Cc1noc(C)c1CCCNC(=O)Nc1ccc2c(c1)COC2 | 3.27%
49 | CCCc1nnc(N2CCC(N3CCCCCC3)CC2)o1 | -15.3%
50 | COc1cc(N2CCN(Cc3ccsc3)C(CCO)C2)nc(N)n1 (centres undefined) | 2.45%
51 | Cc1ccc(-c2ncc(C(=O)N3CCN4CCCCC4C3)c(O)n2)cc1 (centres undefined) | -7.82%
52 | O=C(CCCn1ccnc1)N[C@H]1CN(C2CCCC2)C[C@@H]1C1CC1 | 7.69%
53 | COCCn1cnnc1CN(C)c1nc(N)nc2c1CCCC2 | -6.98%
54 | Cc1cncc(NC(=O)c2ccc(CN3CCCC(C(N)=O)C3)cc2)c1 (centres undefined) | 0.86%

Row | SMILES | cytotoxicity at 10 µM
55 | CC(=O)N1CCCN(C(C(=O)O)c2cccc(C)c2C)CC1 (centres undefined) | -2.75%
56 | Cc1n[nH]cc1C(=O)NCc1cccnc1N1CCc2ccccc2C1 | 8.81%
57 | CCN(CC)CCN(C)c1nc(-c2ccc(Cl)cc2)nc2c1CNC2 | 1.78%
58 | Nc1nc2c(c(NCC(c3cccnc3)N3CCOCC3)n1)CCNC2 (centres undefined) | 9.03%
59 | CCCc1cc(C(=O)NC2CCCCNC2=O)[nH]n1 (centres undefined) | 0.828%
60 | CCOc1ccc(-c2ccnc(C3CC3)n2)cc1C(=O)O | -0.173%
61 | N#Cc1ccccc1C(=O)NCCC1CN(Cc2ccco2)CCO1 (centres undefined) | -7.25%
62 | CCOc1ccnc(NCCc2nc(C)cc(=O)[nH]2)n1 | -6.73%
63 | Cc1cnc(NCC(C)(C)N2CCCCC2)nc1 | -2.69%
64 | COc1ccc2c(c1)C(C(=O)N(C)CCCc1nccn1C)CC(=O)N2 (centres undefined) | -56%
65 | Cc1ncccc1O[C@H]1CCN(C(=O)c2cccs2)CC[C@@H]1O | 0.719%
66 | CCS(=O)(=O)NCCCNCc1c(C)nn(C)c1N(C)C | -9.66%
67 | CC(C)(O)CN1CCN(C(=O)COCc2ccccc2Cl)CC1 | -4.72%
68 | CNS(=O)(=O)Cc1ccc(CNC(=O)c2cccc(C)n2)cc1 | -3.79%
69 | CC(=O)N(C)c1nc(CN2CCCCC2Cn2cncn2)cs1 (centres undefined) | -5.79%
70 | O=C(NCC1CCOC1)Nc1ccc(OCC(F)(F)F)nc1 (centres undefined) | -5.41%
71 | CCc1nc2n(n1)CC(NCC(=O)Nc1ccc(Cl)cn1)CC2 (centres undefined) | -10.3%
72 | CC(C)NC(=O)[C@H]1C[C@@H]2[C@@H](C1)OCCN2Cc1ccccn1 | 6.62%
73 | O=C(c1ccnnc1)N1CCN(Cc2ccncc2)c2ncccc2C1 | -0.201%
74 | O=C(NCc1cnc2n1CCN(Cc1nccs1)C2)c1ccno1 | -104%
75 | O=C1CCC2(CCCN(CCc3ccccc3)C2)N1Cc1cccnc1 (centres undefined) | 4.05%
76 | CCC(C)N1Cc2c(C(=O)N3CCCC3)nn(C)c2C1 (centres undefined) | -5.03%
77 | O=C([C@H]1C[C@@H]2CCN(c3cccc(F)c3)C[C@H]2O1)N1CCCCO1 | 1.67%
78 | O=C(c1ccco1)N1C[C@@H]2OCCN(CCN3CCCC3)[C@@H]2C1 | 1.54%
79 | CC(C)n1nc(Cn2cccc2)c2c1CN(C1CCOCC1)C2 | 7.55%
